Measured values taken from ChEMBL document CHEMBL1938298, “Synthesis and characterization of [¹²⁵I]2-iodo N-[(S)-{(S)-1-methylpiperidin-2-yl}(phenyl)methyl]3-trifluoromethyl-benzamide as novel imaging probe for glycine transporter 1” (Bioorg Med Chem, 2011).
Each block holds one compound with its values, some of them ahead of it. Activity calls are given as the source filed them. The rule behind the calls is not given here.

Columns and labels:
[1] = system: Intestine; test: Drug uptake in ddY mouse intestine at 11.1 kBq, iv after 30 min by gamma counting; format: ADME, organism-based; settings: in vivo, 0.5 h
Procedure, shortened: (§1)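 Male ddY mice (6 weeks, 30–35 g) received about 11.1 kBq [125I]tracer in 0.1 mL i.v. via tail vein. Killed at set times, organs dissected and weighed, radioactivity gamma counted. Reported as % injected dose/g tissue, mean ± SD, n = 5–6.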

[2] = system: Intestine; test: Drug uptake in ddY mouse intestine at 11.1 kBq, iv after 60 min by gamma counting; format: ADME, organism-based; settings: in vivo, 1 h; procedure, shortened: as §1
[3] = system: Intestine; test: Drug uptake in ddY mouse intestine at 11.1 kBq, iv after 180 min by gamma counting; format: ADME, organism-based; settings: in vivo, 3 h; procedure, shortened: as §1
[4] = system: Spleen; test: Drug uptake in ddY mouse spleen at 11.1 kBq, iv after 0.5 min by gamma counting; format: ADME, organism-based; settings: in vivo
Procedure, shortened: (§2)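 Male ddY mice (6 weeks, 30–35 g) were given about 11.1 kBq of [125I]tracer in 0.1 mL i.v. via the tail vein. At each time point the animals were killed and organs dissected, weighed and gamma-counted. Uptake is expressed as % injected dose per gram of tissue, mean ± SD, n = 5–6.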

[5] = system: Spleen; test: Drug uptake in ddY mouse spleen at 11.1 kBq, iv after 180 min by gamma counting; format: ADME, organism-based; settings: in vivo, 3 h; procedure, shortened: as §2
[6] = system: Mus musculus; test: In vivo binding affinity to GlyT1 in ddY mouse brain thalamus at 33.3 kBq, iv after 30 mins in presence of nonradioactive compound 2 mg/kg, iv administered 15 mins prior to compound administration relative to control; format: functional
[7] = system: Nucleic Acid; test: Ratio of drug level in brain to blood in ddY mouse at 11.1 kBq, iv after 15 min by gamma counting; format: ADME, organism-based
[8] = system: Stomach; test: Drug uptake in ddY mouse stomach at 11.1 kBq, iv after 15 min by gamma counting; format: ADME, organism-based; settings: in vivo; procedure, shortened: as §2
[9] = system: Pancreas; test: Drug uptake in ddY mouse pancreas at 11.1 kBq, iv after 5 min by gamma counting; format: ADME, organism-based; settings: in vivo; procedure, shortened: as §2
[10] = system: Mus musculus; test: In vivo binding affinity to GlyT1 in ddY mouse brain striatum at 33.3 kBq, iv after 60 mins in presence of N-Me-SSR504734 2 mg/kg, iv administered 15 mins prior to compound administration relative to control; format: functional, organism-based; parameters: dose 2 mg/kg; settings: tested as the 125I-labelled form
[11] = system: Mus musculus; test: In vivo binding affinity to GlyT1 in ddY mouse brain striatum at 33.3 kBq, iv after 30 mins in presence of SSR504734 2 mg/kg, iv administered 15 mins prior to compound administration relative to control; format: functional, organism-based; parameters: dose 2 mg/kg; settings: tested as the 125I-labelled form
[12] = target: T1, Sodium- and chloride-dependent glycine transporter 1 (Rattus norvegicus) (UniProt P28572); test: Binding affinity to GlyT1 in rat brain striatum at 0.03 to 0.04 nM preincubated for 20 mins in binding buffer before compound addition measured after 30 mins by autoradiography in presence of 0.01 mM GlyT1 inhibitor HPCP relative to control; format: tissue-based; settings: tested as the 125I-labelled form
T1 sequence (whole entry): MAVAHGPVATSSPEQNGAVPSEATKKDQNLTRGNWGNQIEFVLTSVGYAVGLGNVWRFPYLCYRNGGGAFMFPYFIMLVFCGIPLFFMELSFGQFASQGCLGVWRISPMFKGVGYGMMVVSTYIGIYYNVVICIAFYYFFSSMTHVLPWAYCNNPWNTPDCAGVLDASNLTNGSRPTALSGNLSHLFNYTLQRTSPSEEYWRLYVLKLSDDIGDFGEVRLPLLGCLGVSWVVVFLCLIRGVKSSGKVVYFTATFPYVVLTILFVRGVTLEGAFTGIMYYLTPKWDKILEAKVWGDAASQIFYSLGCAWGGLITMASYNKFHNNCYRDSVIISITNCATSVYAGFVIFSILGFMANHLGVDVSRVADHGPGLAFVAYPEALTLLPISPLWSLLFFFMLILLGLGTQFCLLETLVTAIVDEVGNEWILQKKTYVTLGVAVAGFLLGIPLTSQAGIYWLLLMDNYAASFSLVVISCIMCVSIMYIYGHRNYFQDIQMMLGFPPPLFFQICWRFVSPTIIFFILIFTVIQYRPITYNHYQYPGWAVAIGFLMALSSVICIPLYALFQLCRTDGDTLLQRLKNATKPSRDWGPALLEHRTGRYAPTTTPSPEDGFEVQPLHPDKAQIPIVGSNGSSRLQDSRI

[13] = target: T1, Sodium- and chloride-dependent glycine transporter 1 (Rattus norvegicus); test: Binding affinity to GlyT1 in rat brain striatum at 0.03 to 0.04 nM preincubated for 20 mins in binding buffer before compound addition measured after 30 mins by autoradiography in presence of 1 mM GlyT1 substrate glycine relative to control; format: tissue-based; settings: tested as the 125I-labelled form
[14] = target: T1, Sodium- and chloride-dependent glycine transporter 1 (Rattus norvegicus); test: Binding affinity to GlyT1 in rat brain thalamus at 0.03 to 0.04 nM preincubated for 20 mins in binding buffer before compound addition measured after 30 mins by autoradiography in presence of 0.01 mM GlyT1 inhibitor ALX5407 relative to control; format: tissue-based; settings: tested as the 125I-labelled form
[15] = target: T1, Sodium- and chloride-dependent glycine transporter 1 (Rattus norvegicus); test: Binding affinity to GlyT1 in rat brain cerebellum at 0.03 to 0.04 nM preincubated for 20 mins in binding buffer before compound addition measured after 30 mins by autoradiography in presence of 0.01 mM GlyT1 inhibitor HPCP relative to control; format: tissue-based; settings: tested as the 125I-labelled form
Procedure, shortened: (§3)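 Rat brain sagittal sections (20 µm) preincubated 20 min at 25 °C in Tris-HCl buffer pH 7.5 (NaCl, KCl, MgCl2, CaCl2), then 30 min at 25 °C with [125I] tracer (100 kBq, 0.03–0.04 nM) plus competitor (10 µM; glycine 1 or 10 mM). Cold washes, imaging plate 3 days, ROI PSL minus background per mm². % control from ≥triplicate slices, three rats.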

[16] = target: T1, Sodium- and chloride-dependent glycine transporter 1 (Rattus norvegicus); test: Binding affinity to GlyT1 in rat brain cerebellum at 0.03 to 0.04 nM preincubated for 20 mins in binding buffer before compound addition measured after 30 mins by autoradiography in presence of 10 mM GlyT1 substrate glycine relative to control; format: tissue-based; settings: tested as the 125I-labelled form; procedure, shortened: as §3
[17] = target: T1, Sodium- and chloride-dependent glycine transporter 1 (Rattus norvegicus); test: Binding affinity to GlyT1 in rat brain midbrain at 0.03 to 0.04 nM preincubated for 20 mins in binding buffer before compound addition measured after 30 mins by autoradiography in presence of 0.01 mM GlyT1 inhibitor HPCP relative to control; format: tissue-based; settings: tested as the 125I-labelled form; procedure, shortened: as §3
[18] = target: T1, Sodium- and chloride-dependent glycine transporter 1 (Rattus norvegicus); test: Binding affinity to GlyT1 in rat brain midbrain at 0.03 to 0.04 nM preincubated for 20 mins in binding buffer before compound addition measured after 30 mins by autoradiography in presence of 10 mM GlyT1 substrate glycine relative to control; format: tissue-based; settings: tested as the 125I-labelled form
[19] = target: T1, Sodium- and chloride-dependent glycine transporter 1 (Rattus norvegicus); test: Binding affinity to GlyT1 in rat brain cerebral cortex at 0.03 to 0.04 nM preincubated for 20 mins in binding buffer before compound addition measured after 30 mins by autoradiography in presence of 0.01 mM GlyT1 inhibitor SSR504734 relative to control; format: tissue-based; settings: tested as the 125I-labelled form; procedure, shortened: as §3
[20] = target: T1, Sodium- and chloride-dependent glycine transporter 1 (Rattus norvegicus); test: Binding affinity to GlyT1 in rat brain cerebral cortex at 0.03 to 0.04 nM preincubated for 20 mins in binding buffer before compound addition measured after 30 mins by autoradiography in presence of GlyT1 inhibitor N-Me-SSR504734 relative to control; format: tissue-based; settings: tested as the 125I-labelled form; procedure, shortened: as §3
[21] = target: T1, Sodium- and chloride-dependent glycine transporter 1 (Rattus norvegicus); test: Binding affinity to GlyT1 in rat brain cerebral cortex at 0.03 to 0.04 nM preincubated for 20 mins in binding buffer before compound addition measured after 30 mins by autoradiography in presence of 0.01 mM GlyT1 inhibitor ALX5407 relative to control; format: tissue-based; settings: tested as the 125I-labelled form; procedure, shortened: as §3

Drug uptake [1]: 5.76 % ID/g
Drug uptake [2]: 9.59 % ID/g
Drug uptake [3]: 17.13 % ID/g
Drug uptake [4]: 0.97 % ID/g
Drug uptake [5]: 3.41 % ID/g
Ratio [7]: 2.42
Drug uptake [8]: 5.22 % ID/g
Drug uptake [9]: 6.4 % ID/g
Compound: CN1CCCC[C@H]1[C@@H](NC(=O)c1cccc(C(F)(F)F)c1[125I])c1ccccc1
Activity [6]: 45%

Activity [12]: 31.8%
Activity [13]: 122%
Activity [14]: 33.2%
Activity [15]: 23%
Activity [16]: 44.9%
Activity [17]: 19.7%
Activity [18]: 52.1%
Activity [19]: 29.3%
Activity [20]: 37.5%
Activity [21]: 57.6%
Compound: CN1CCCC[C@H]1[C@@H](NC(=O)c1cccc(C(F)(F)F)c1I)c1ccccc1
Activity [10]: Active
Activity [11]: inactive
